Two compounds from ChEMBL document CHEMBL1212851, “Baculiferins A-O, O-sulfated pyrrole alkaloids with anti-HIV-1 activity, from the Chinese marine sponge Iotrochota baculifera” (Bioorg Med Chem, 2010) can be followed below.

Values after ≈ are worked out from the molar mass of the structure shown. Active and inactive are the calls of the source. The rule behind the calls is not given here.

One test deals with HCT-8. Put plainly: Cytotoxicity against human HCT8 cells. Type of test: functional, cell-based.
The next test concerns Bel-7402. Description: Cytotoxicity against human Bel7402 cells. Type of test: functional, cell-based.
The next test has as its system BGC-823. Description: Cytotoxicity against human BGC823 cells. Type of test: functional, cell-based.
The next test concerns A549. Put plainly: Cytotoxicity against human A549 cells. Type of test: functional, cell-based.
A further test relates to A2780. Description: Cytotoxicity against human A2780 cells. Type of test: functional, cell-based.
Test [1] has as its system Human immunodeficiency virus 1. Description: Antiviral activity against HIV1 3B infected in human MT4 cells after 5 days by p24 antigen detection assay. Conditions: Human immunodeficiency virus 1, 3B, MT4, 120 h. Type of test: functional, organism-based. In a few lines:
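MT-4 cells infected with 10000 TCID50 HIV-1 IIIB for 2 h at 37 °C, washed, then plated at 5 × 10^4 cells per well. Compounds added from 250 µg/mL in fivefold serial dilutions, five dilutions with four replicates each. Cultures held 5 d at 37 °C in 5% CO2. On day 3 half the supernatant was replaced with fresh compound or medium. On day 5 supernatant p24 measured, inhibition computed relative to virus control, and IC50 taken by linear regression.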

The subject of test [2] is Human immunodeficiency virus 1. Put plainly: Antiviral activity against HIV1 3B infected in human MAGI cells after 40 to 48 hrs assessed as inhibition of viral life cycle. Type of test: functional, organism-based. Conditions: Human immunodeficiency virus 1, 3B. The method in brief:
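HeLa-CD4-LTR-β-gal (MAGI) indicator cells plated at 6000 per well and infected with 2000 TCID50 HIV-1 IIIB. Compounds added in fourfold serial dilutions, five dilutions with four replicates each, at a final top concentration of half the 200 µg/mL stock dilution. Cells incubated 40–48 h at 37 °C in 5% CO2, then fixed, stained, and blue cells counted by microscopy. Single-round infection.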

Test [3] deals with Human immunodeficiency virus 1. Put plainly: Binding affinity to HIV1 recombinant Vif at 20 ug/ml. In a few lines: (§1)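 Recombinant gp41, Vif or APOBEC3G each immobilized on a CM5 sensor chip in a separate flow cell. Binding monitored by surface plasmon resonance on a BIAcore instrument.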
For test [4], the target named is DNA dC->dU-editing enzyme APOBEC-3G (Homo sapiens) (UniProt Q9HC16). Put plainly: Binding affinity to human recombinant APOBEC3G at 20 ug/ml. In a few lines: as §1
Sequence of DNA dC->dU-editing enzyme APOBEC-3G (Homo sapiens) (Q9HC16 whole entry): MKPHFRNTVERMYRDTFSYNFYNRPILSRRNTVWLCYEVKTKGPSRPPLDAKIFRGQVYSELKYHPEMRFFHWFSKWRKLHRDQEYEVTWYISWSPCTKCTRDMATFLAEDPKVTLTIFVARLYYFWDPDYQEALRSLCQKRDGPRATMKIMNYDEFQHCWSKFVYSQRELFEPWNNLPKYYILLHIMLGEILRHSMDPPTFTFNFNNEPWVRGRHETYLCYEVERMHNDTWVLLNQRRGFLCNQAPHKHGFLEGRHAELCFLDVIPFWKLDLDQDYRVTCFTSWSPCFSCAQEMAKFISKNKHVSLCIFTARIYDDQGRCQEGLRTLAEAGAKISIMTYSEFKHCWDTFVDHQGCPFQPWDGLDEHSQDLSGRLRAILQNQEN
For test [5], the system named is Human immunodeficiency virus 1. Description: Binding affinity to HIV1 recombinant gp41 at 20 ug/ml. In a few lines: as §1
Test [6] has as its system Human immunodeficiency virus 1. Put plainly: Antiviral activity against HIV1 infected in human HEK293 cells assessed as inhibition of viral replication. Type of test: functional, organism-based. In a few lines: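 VSVG-pseudotyped HIV-luc virus system in HEK-293 cells, used to assess inhibition of HIV-1 replication.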
For test [7], the system named is Candida albicans. Put plainly: Effect on brefeldin A MIC against Candida albicans isolate GU4 in presence of 30 uM compound by two fold dilution method.
Test [8] relates to Candida albicans. Description: Multidrug reversal activity in Candida albicans isolate GU5 assessed as brefeldin A MIC in presence of 30 uM compound expressing CDR1 and CDR2 by two fold dilution method.

In the case of `O=C1C(c2ccc(O)c(O)c2)=c2c(c3c(n2CCc2ccc(O)cc2)=C(c2ccc(O)c(O)c2)C(=O)c2cc(O)c(OS(=O)(=O)O)cc2-3)-c2cc(O)c(O)cc21` [BACULIFERIN A], the outcome (in the test with HCT-8; in the test with Bel-7402; with BGC-823; in the test on A549; in the test with A2780; in [6]) was inactive. The IC50 in test [1] worked out at 7.6 µg/mL (≈ 9.77 µM); in test [2], 3.7 µg/mL (≈ 4.76 µM). Also, the RU was 111 pg/mm2 in [3], 171 pg/mm2 in test [4] and 17.1 pg/mm2 in [5]. The values for the MIC in the test on Candida albicans [7] and in the test with Candida albicans [8] were 12.5 µg/mL and 50 µg/mL, respectively.

In the case of `O=C1C(c2ccc(O)c(O)c2)=c2c(c3c(n2CCc2ccc(O)cc2)=C(c2ccc(O)c(O)c2)C(=O)c2cc(O)c(O)cc2-3)-c2cc(O)c(O)cc21` [PURPURONE], the outcome (in the test with HCT-8; in the test with Bel-7402; in the test on BGC-823; in the test with A549; in the test on A2780; in test [6]) was inactive. The IC50 in test [1] and in test [2] was above 25 µg/mL in each case. In addition, the figures for the RU in test [3], in test [4] and in test [5] were -25.7 pg/mm2, -26.3 pg/mm2 and -23 pg/mm2, respectively. For the same compound, the MIC in the test with Candida albicans [7] came to 12.5 µg/mL; in the test on Candida albicans [8], 25 µg/mL.

One may read the IC50 as the point on the concentration scale where inhibition reaches its midpoint. By MIC is commonly meant the lowest concentration found to suppress growth.
